EBNA-1 inh: blocks EBNA-1 binding to DNA. EBNA-1 DNA binding, fluorescence polarization. inhibition, % at 14.8 µM. 0.34% of 300,000 active. AID 1950; in the data active means inhibition above about 28%
PP5 primary: PP5 (human) phosphatase inhibition | P53041 | purified PP5c, OMFP substrate fluorescence | inhibition, % at 6.7 µM | 0.18% of 320,000 active;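 active means inhibition above the campaign's mean inhibition across all tested compounds plus 3 SD, cut at about 9.5% in these data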;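 further: 0% = DMSO only and 100% = 100 µM cantharidin control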
Target sequence (P53041 whole entry, looked up): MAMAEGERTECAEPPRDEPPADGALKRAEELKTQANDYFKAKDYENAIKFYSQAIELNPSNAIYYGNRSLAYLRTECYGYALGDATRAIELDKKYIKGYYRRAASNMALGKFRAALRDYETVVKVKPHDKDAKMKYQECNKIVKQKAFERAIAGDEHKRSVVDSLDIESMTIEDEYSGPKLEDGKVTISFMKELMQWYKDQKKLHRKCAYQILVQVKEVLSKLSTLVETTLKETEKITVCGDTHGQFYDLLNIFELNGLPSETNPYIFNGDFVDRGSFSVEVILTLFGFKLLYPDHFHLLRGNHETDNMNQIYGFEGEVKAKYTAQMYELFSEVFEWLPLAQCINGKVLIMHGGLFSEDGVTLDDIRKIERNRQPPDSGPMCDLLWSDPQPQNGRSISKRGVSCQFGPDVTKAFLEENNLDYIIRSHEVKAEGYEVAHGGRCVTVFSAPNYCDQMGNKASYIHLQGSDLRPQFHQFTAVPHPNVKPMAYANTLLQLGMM
ZTA counter: counter-screen for EBNA-1 inhibitors: inhibitors of Epstein-Barr virus ZTA. ZTA-DNA binding, fluorescence polarization. inhibition, % at 11 µM. 0.15% of 320,000 active. AID 2234; in the data active means inhibition above about 33%
PP1 counter: counter-screen for PP5 inhibitors: inhibitors of human PP1-alpha; P62136; purified PP1alpha, OMFP fluorescence; inhibition, % at 6.7 µM; 0.9% of 320,000 active; AID 2235;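 active means inhibition above the mean inhibition of all tested compounds plus 3 SD, computed separately for each screening campaign, cut at about 15% in these data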
HCV core dimer: blocks dimerization of HCV core protein; TR-FRET GST/Flag-core106 dimerization, 1536-well; inhibition, % at 5 µM; 0.33% of 300,000 active; AID 1899;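 active means inhibition above the mean of all tested compounds plus 3 SD, set per screening campaign, cut at about 45% in these data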
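Test system: GST/Flag-tagged HCV core106 proteins; Medium: KF-containing HEPES buffer, pH 7.45, DTT, CHAPS, BSA; Times: compound-protein-antibody incubation 4 h at 22.5 °C; Detection: TR-FRET 671 and 617 nm emission; Benchmarks: wells lacking GST-core106 and wells with excess unlabelled core106.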
PP1 confirm: confirmation of human PP1 phosphatase inhibitors; inhibition, % at 6.7 µM; shares compounds with PP1 counter; 52% of 1,900 active; purified PP1alpha, OMFP substrate fluorescence;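 active means mean PP1 inhibition above a set limit taken from the earlier primary screen, cut at about 15% in these data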
PP5 counter: inhibits human PP5 phosphatase in PP1 counter-screen; shares compounds with PP1 counter; purified PP5c, OMFP fluorescence; inhibition, % at 6.7 µM; 4% of 1,900 active; AID 2360;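 active means mean PP5 inhibition over triplicate wells above about 9.5% taken from the earlier PP1 screen, limit read from the data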
The depositor's hits bear a star. In the library only some 1.7% were active in any assay of this set; here they are far more common.

How did O=C(O)C1C2CCC(O2)C1C(=O)Nc1ccc(Cl)cc1 (stereo unspecified) do in these assays?
EBNA-1 inh: -2.1; PP5 primary: 69.2*; ZTA counter: 7.1; PP1 counter: 62.6*; HCV core dimer: -0.6; PP1 confirm: 18.3*; PP5 counter: 25.9*

How did CCCCn1c(=O)c(C(=O)Nc2ccccc2)c(O)c2ccccc21 do in these assays?
EBNA-1 inh: -1.7; PP5 primary: 1.8; ZTA counter: -1.3; PP1 counter: -1.7; HCV core dimer: -1.2

What do the screens show for `COc1ccc(OC)c(CC(=O)O)c1`?
EBNA-1 inh: 13.5; PP5 primary: -3.5; ZTA counter: 7.0; PP1 counter: -3.2; HCV core dimer: -0.9

What do the screens show for `O=c1[nH]c(O)c(/C=C2/C=CC(c3cc(Cl)ccc3Cl)=N2)c(=O)[nH]1`?
EBNA-1 inh: 1.4; PP5 primary: -2.2; ZTA counter: 10.2; PP1 counter: 19.1*; HCV core dimer: 12.2; PP1 confirm: 47.3*; PP5 counter: -5.5

What do the screens show for `Cc1ccc(C2C(=O)NC(=O)NC2=O)cc1`?
EBNA-1 inh: -6.8; PP5 primary: 4.9; ZTA counter: -15.4; PP1 counter: -1.7; HCV core dimer: -0.4

What do the screens show for `CC1CN(c2ccc([N+](=O)[O-])c(N3CCCCC3)c2)CCN1` (stereo unspecified)?
EBNA-1 inh: 0.5; PP5 primary: -1.4; ZTA counter: -15.9; PP1 counter: 0.3; HCV core dimer: -3.9

How did CON(C)C(=O)Nc1ccc(Cl)cc1 do in these assays?
EBNA-1 inh: -6.6; PP5 primary: 2.8; ZTA counter: 5.9; PP1 counter: -9.8; HCV core dimer: 5.2

How did NC(N)=N/N=C/c1ccc(N(c2ccccc2)c2ccccc2)cc1 do in these assays?
EBNA-1 inh: -4.0; PP5 primary: 5.8; ZTA counter: 12.8; PP1 counter: 38.1*; HCV core dimer: -17.6; PP1 confirm: 25.4*; PP5 counter: -3.5

How did COc1ccc(NC(=O)C2C3CCC(O3)C2C(=O)O)c(OC)c1 (stereo unspecified) do in these assays?
EBNA-1 inh: -5.0; PP5 primary: 76.4*; ZTA counter: 10.6; PP1 counter: 75.0*; HCV core dimer: -8.8; PP1 confirm: 29.3*; PP5 counter: 45.8*

How did O=C(O)C1C2CCC(O2)C1C(=O)NC1CCCCC1 (stereo unspecified) do in these assays?
EBNA-1 inh: 2.9; PP5 primary: 75.7*; ZTA counter: -9.8; PP1 counter: 72.9*; HCV core dimer: -2.7; PP1 confirm: 48.3*; PP5 counter: 56.1*

How did COC(=O)C1=C(c2ccc(C(C)=O)cc2)C[C@@H]2CC[C@H]1N2C(=O)NCCO do in these assays?
PP5 primary: 1.2; ZTA counter: 1.6; PP1 counter: -2.2
